A selection: hits, their analogues and other compounds. The true share with any hit is near 4.2%.
Autophagy mod: autophagy modulators in MEF cells, primary screen, imaging, high-content, MEF GFP-LC3. calls only at 10 µM (by protocol). hit rate 0.98% among 190,000. MEF GFP-LC3 puncta imaging; test concentration mostly 10 µM;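 active means percentage of spot-positive cells more than 3 SD above its plate mean, without a fluorescence outlier flag or 80% toxicity; inconclusive means no clear call, values can overlap the other calls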;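 further: spot-positive cell cutoff set from DMSO-treated cells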
SKKanGAS inh: S. pyogenes SKKanGAS growth inhibitors in kanamycin, primary screen, streptokinase expression inhibitor project, SKKanGAS strain, BacTiter-Glo luminescence; 6 h; inhibition, % at 7.5 µM; hit rate 1.3% among 300,000; AID 1662, 2009;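 active means mean replicate score, as percent of positive control median, at least 50; inconclusive means mean below 50 but one replicate at or above 50; inactive means mean and every replicate below 50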;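 further: strain carries kanamycin resistance gene driven by streptokinase promoter and grows in 40 µg/ml kanamycin; loss of luminescence reflects streptokinase promoter inhibition or plain growth inhibition; 0% = median of DMSO wells and 100% = positive control at its reference dose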
WT yeast gro inh: growth inhibition of WT strain, primary screen, mitochondrial fusion inhibitor project, WT and mutant strains, chemical genetic; hit rate 2.1% among 190,000; inhibition, % at 10 µM; mitochondrial fusion phenotypic screen; in the data active means inhibition above about 58%; tested in S. cerevisiae
Rad51 HR inh: human RAD51 strand exchange inhibitors, primary screen, biochemical, fluorescence | AID 1385, 2008 | hRad51 DNA strand exchange, fluorescence dequenching | hit rate 0.085% among 200,000 | inhibition, % at 10 µM | DNA repair protein RAD51 homolog 1 (Homo sapiens), Q06609;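 active means inhibition above 40% at the single screening dose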;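 further: 0% = DMSO control wells and 100% = blanks with heterologous ssDNA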
Target sequence (Q06609 whole entry, looked up): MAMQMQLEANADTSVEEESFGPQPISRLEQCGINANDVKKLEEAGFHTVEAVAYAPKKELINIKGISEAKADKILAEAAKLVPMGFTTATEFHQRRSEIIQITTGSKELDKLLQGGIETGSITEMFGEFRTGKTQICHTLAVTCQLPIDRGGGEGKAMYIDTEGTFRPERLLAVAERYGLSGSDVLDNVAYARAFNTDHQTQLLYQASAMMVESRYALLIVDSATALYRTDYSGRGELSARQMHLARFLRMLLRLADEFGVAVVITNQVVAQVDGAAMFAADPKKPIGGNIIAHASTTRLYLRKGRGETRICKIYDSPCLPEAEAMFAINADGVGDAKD
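System: human Rad51 nucleoprotein filaments preassembled on unlabelled ssDNA. Reagent: labelled 47-mer dsDNA for strand exchange. Schedule: 30-min compound preincubation and 15-min exchange, both room temperature. Measured by: FRET fluorescence dequenching, excitation 485 nm, emission 520 nm. Read-out: Fluorescence-based percent inhibition, control- and blank-normalised. Benchmarks: plate controls and plate blanks.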
Ins promoter up: insulin promoter activators in MIN6 cells, imaging, high-content screening, mouse beta cells; z-score at 5 µM; hit rate 0.3% among 190,000; MIN6 insulin promoter-GFP reporter; active compounds read high;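 active means z-score above 3 at 5 µM with at least 500 cells counted in the well; inconclusive means wells under 500 cells, flagged as cytotoxic or low count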
Cl transport mod: KCC2 cotransporter modulators, thallium flux, primary screen, cell-based, HEK293 KCC2, FluoZin-2 fluorescence, MLSMR; B-score of Tl+ flux slope (higher = more flux/activation; lower = inhibition) at 10 µM; AID 1456, 2008; hit rate 2.2% among 190,000; KCC2 cells, thallium flux FluoZin-2 fluorescence;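 active means thallium flux slope and its plate-corrected score both differing from the plate sample mean at a set confidence after two filtering rounds, in either direction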;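 further: slope of fluorescence scaled to starting intensity during 10 to 20 s after thallium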
Active calls of the source: *; i = inactive; ? = inconclusive; . = no result shown; + = active, no number.

SMILES | Autophagy mod | SKKanGAS inh | WT yeast gro inh | Rad51 HR inh | Ins promoter up | Cl transport mod
CCCCOC(=O)c1ccc(NC(=O)c2ccccc2OC)cc1 | i | 0.7 | 64.5* | -9.8 | -0.33 | 0.424
COc1ccccc1C(=O)NNC(=S)NC(=O)c1cc(OC)c(OC)c(OC)c1 | i | 79.9* | 13.3 | 5.3 | -1 | 2.61
Cc1nnc(-c2cccc(Br)c2)c2cn(-c3ccccc3)nc12 | i | 8.9 | 12.4 | 5.6 | . | -0.879
CCCCCCc1cc2cc(S(=O)(=O)c3ccc(Cl)cc3)c(=O)oc2cc1O | i | 6.2 | 88.5* | -0.5 | 0 | 0.783
CCOC(=O)C1(C(=O)O)NC(=O)CC1c1ccccc1 (stereo not drawn) | i | 39.5 | . | 3.9 | . | 0.904
Oc1ccc(Br)cc1/C=N/Nc1ncc(-c2ccccc2)cn1 | i | 82.7* | 2.5 | . | -0.34 | 0.866
O=C(NNC1=C(C(=O)C(F)(F)F)CCC1)c1cccc(O)c1 | i | 22.1 | 8.5 | 3.6 | . | -0.158
Cc1nn(C)c(Cl)c1C(=O)NCC(=O)NCc1ccccc1 | i | 0.0 | -9.4 | 42.0* | 0.5 | 0.13
Cc1sc2nc[nH]c(=S)c2c1-c1ccccc1 | i | 7.1 | 39.2 | 3.1 | -0.15 | 30.7*
c1ccc(CN2CCC(Nc3nc(-c4cccs4)nc4ccccc34)CC2)cc1 | + | -5.0 | 47.8 | 5.4 | -2.46 | -0.85
COc1ccc(C(=O)NC(=S)NNC(=O)c2ccccc2O)cc1 | . | 101.7* | . | . | . | .
O=C(COC(=O)Cc1ccc(Br)cc1)NC12CC3CC(CC(C3)C1)C2 | i | 20.7 | 83.9* | . | . | -0.0241
COc1ccc(C[C@H]2CN3C(=NC[C@@H]3Cc3ccccc3)N2CCNC(=O)c2ccc(C)c(Br)c2)cc1 | + | -1.0 | 21.1 | -2.6 | -0.19 | -1.77
COc1ccccc1NC(=O)NCC(=O)Nc1ccc(F)c(F)c1 | i | 4.0 | 14.3 | 3.7 | . | .
Cc1ccc(CNCC(O)(c2ccccc2)c2ccc(F)cc2)cc1 (stereo not drawn) | i | -9.0 | 75.1* | . | . | -0.0102
O=C(Nc1ccccc1Cl)Oc1ccc(-c2ccccc2)cc1 | . | 0.7 | . | -3.2 | -0.66 | -0.943
NC(=O)CC(NC(=O)Cc1cccc2ccccc12)c1ccc(NC2CC3CCC2C3)c([N+](=O)[O-])c1 (stereo not drawn) | . | 28.2 | . | . | . | .
Cc1ccc(O)c(NC(=O)CSc2ccc(Cl)cc2)c1 | i | 21.7 | 5.3 | 3.0 | 0.27 | -0.378
CC1=NOC(=O)/C1=C\c1ccc(-c2ccccc2Br)o1 | i | 21.5 | 72.4* | 17.5 | . | -0.299
COc1cccc(OCCn2cc(/C=N/NC(=O)c3ccncc3)c3ccccc32)c1 | + | 10.4 | 5.7 | -4.8 | -0.06 | -0.685
O=C(OCCN1C(=O)c2cccc3c(N4CCOCC4)ccc(c23)C1=O)c1ccccc1Cl | + | 29.1 | 39.0 | -478.4 | 0.31 | i
C[C@@H]1CC=C[C@H]2[C@H]1C(=O)N(Cc1ccccc1)[C@H]2c1ccc(Br)cc1F | . | 51.9* | . | -4.4 | . | 0.0227
CC(NC(=S)NC1CCCCC1)c1ccc(C(C)(C)C)cc1 (stereo not drawn) | . | 55.6* | . | . | . | .
CC(C)C(Sc1nc(-c2ccccc2)cc(-c2ccccc2)c1C#N)C(=O)O (stereo not drawn) | i | 53.3* | -14.4 | 0.7 | 0.21 | -2.98
COc1ccc(NC(=S)N/N=C/c2cccn2Cc2ccccc2F)cc1 | i | 11.1 | 1.9 | 6.9 | -0.33 | 0.99
SMILES | Autophagy mod | SKKanGAS inh | WT yeast gro inh | Rad51 HR inh | Ins promoter up | Cl transport mod
CCS(=O)(=O)Nc1ccc(-c2cc(-c3ccccc3)c3cc(C)ccc3n2)cc1 | i | 95.4* | 89.7* | 0.2 | 0.56 | -0.0712
Cn1c(=O)c2[nH]c(N=NNc3ccccc3F)nc2n(C)c1=O | . | -0.2 | . | 4.8 | -0.25 | 0.034
FC(F)Sc1ccc(NC(=S)NC(c2ccccc2)c2ccccc2)cc1 | i | 125.5* | 85.1* | -1.3 | -2.59 | 1.15
C#CCOc1ccc(/C=C2/C(=O)NN(c3ccc(F)cc3)C2=O)cc1OC | . | -1.1 | . | . | . | .
COC(=O)C1=C(C)NC(C)=C(C(=O)OC)C1c1ccc(OC(=O)c2oc3ccccc3c2C)c(OC)c1 | i | 11.0 | 13.8 | . | -0.37 | 0.211
COc1cc(C(=O)NC(=S)NNC(=O)c2cnccn2)cc(OC)c1OC | i | 14.6 | -1.2 | 1.3 | -0.14 | 0.172
COc1ccccc1-c1cn[nH]c1-c1ccc(OCc2ccc([N+](=O)[O-])cc2)cc1O | . | 0.7 | . | 8.9 | -0.01 | 0.232
O=C(NCC(=O)N(c1cccnc1)C(C(=O)NC1CCCC1)c1ccc(F)cc1)c1ccco1 (stereo not drawn) | i | -5.9 | -9.3 | -88.5 | 0.35 | -0.261
CCc1ccc(C2=NN(c3ccc(S(N)(=O)=O)cc3)C(c3ccc(F)cc3)C2)cc1 (stereo not drawn) | i | 102.4* | 94.0* | 0.3 | -1 | 0.547
Cc1ccccc1NC(=S)N(Cc1ccccn1)Cc1ccccc1Cl | i | -3.8 | 68.6* | 2.7 | -0.29 | -0.0871
CCc1c(O)nc(SCC(=O)Nc2ccc(Br)cc2)n(-c2ccc(C)cc2)c1=O | . | 6.7 | . | . | . | .
Cc1ccc(C=Nc2ccccc2C(=O)Nc2ccccc2)cc1 | i | 1.2 | -18.8 | 12.6 | -0.04 | -3.39
CCc1sc(N(C(=O)Cc2ccccc2)c2cccc(F)c2)nc1-c1ccc(C)cc1 | i | 59.4* | 8.2 | 2.9 | . | 0.388
COc1cc(NC(=O)c2ccc(C)cc2)c(OC)cc1NC(=O)CN1CCOCC1 | i | 3.0 | -4.0 | -4.5 | . | -0.158
CN1C(=O)CC(N2CCN(Cc3ccc(Cl)cc3)CC2)C1=O (stereo not drawn) | i | 3.9 | -29.1 | -2.8 | 3.88* | 0.0974
O=[N+]([O-])c1cnccc1Nc1cccc(F)c1 | i | 4.8 | -12.4 | -1.9 | . | .
O=C1C[C@H]2[C@H](CO)[C@@H](OC(=O)c3ccc(-c4ccccc4)cc3)C[C@H]2O1 | . | 4.2 | . | -16.7 | . | -3.44
COCCNc1oc(Cc2cccc3ccccc23)nc1C#N | . | -0.7 | . | . | . | .
Cc1cc(C)c(C)c(S(=O)(=O)NC2CCN(Cc3ccccc3)CC2)c1C | i | -6.4 | 14.7 | 14.7 | -0.32 | 0.0424
O=C(CSc1nc2ccccc2n1CCc1ccccc1)N1CCOCC1 | i | -4.9 | -2.6 | 1.8 | -0.32 | 0.445
CCc1ccc(NC(=O)C(=O)NCCOc2ccccc2Cl)cc1 | i | -2.4 | 10.3 | 0.4 | . | -0.129
CCC(C)c1ccc(C(C)NC(=S)NC2CCCCC2)cc1 (stereo not drawn) | . | 50.4* | . | . | . | .
CCN(Cc1ccncc1)C(=O)c1cc(COc2ccc(OC)cc2Cl)on1 | . | 24.4 | . | . | . | .
O=C(NCC(=O)N(c1cccnc1)C(C(=O)NC1CCCC1)c1cccs1)c1ccco1 (stereo not drawn) | i | 3.4 | -3.5 | . | -0.16 | 0.36

Bioassay records: PubChem, several laboratories
